Data reported in ChEMBL document CHEMBL1147665, “Design, synthesis, and biological evaluation of 4-alkyliden-beta lactams: new products with promising antibiotic activity against resistant bacteria” (J Med Chem, 2006).
≈ marks a conversion by molar mass, not a printed value.

What was measured:
Assay type in all cases: functional
Streptococcus pyogenes = experiment: Antibacterial activity against Streptococcus pyogenes
How it was run: (§1)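 Broth microdilution MIC per CLSI guidelines in Mueller-Hinton broth: serial 2-fold dilutions, inoculum 5 × 10⁵ CFU/mL in equal volume, 35 °C for 16-20 h. MIC = lowest concentration with no visible turbidity. Recent clinical isolates (43 total, Gram-positive and Gram-negative); values given as MIC ranges, MIC₅₀ and MIC₉₀ per species.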

[1] = tested on: Staphylococcus epidermidis; experiment: Antibacterial activity against Staphylococcus epidermidis; how it was run: as §1
Staphylococcus aureus [2] = experiment: Antibacterial activity against methicillin-susceptible Staphylococcus aureus; how it was run: as §1
Enterococcus = experiment: Antibacterial activity against Enterococcus spp; how it was run: as §1
Streptococcus pneumoniae = experiment: Antibacterial activity against Streptococcus pneumoniae; how it was run: as §1
Haemophilus influenzae = experiment: Antibacterial activity against Haemophilus influenzae; how it was run: as §1
Staphylococcus aureus [3] = experiment: Antibacterial activity against methicillin-resistant Staphylococcus aureus
How it was run: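 Clinical isolates (3 MRSA in a 43-strain panel). Broth microdilution per CLSI, serial 2-fold dilutions in Mueller-Hinton broth, inoculum 5 × 10⁵ CFU/mL, 35 °C for 16-20 h. MIC = lowest concentration with no visible turbidity; reported as MIC range, MIC₅₀ and MIC₉₀ across isolates.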

Compound	MIC50 (Streptococcus pyogenes) [µg/mL]	MIC90 (Streptococcus pyogenes) [µg/mL]	MIC50 [1] [µg/mL]	MIC90 [1] [µg/mL]	MIC50 (Staphylococcus aureus [2]) [µg/mL]	MIC90 (Staphylococcus aureus [2]) [µg/mL]	MIC50 (Enterococcus) [µg/mL]	MIC90 (Enterococcus) [µg/mL]	MIC50 (Streptococcus pneumoniae) [µg/mL]	MIC90 (Streptococcus pneumoniae) [µg/mL]	MIC50 (Haemophilus influenzae) [µg/mL]	MIC90 (Haemophilus influenzae) [µg/mL]	MIC50 (Staphylococcus aureus [3]) [µg/mL]	MIC90 (Staphylococcus aureus [3]) [µg/mL]
CCOC(=O)/C=C1\NC(=O)[C@@H]1[C@@H](C)O[Si](C)(C)C(C)(C)C	128 (≈ 408 µM)	128 (≈ 408 µM)	> 128	> 128	> 128	> 128	> 128	> 128	128 (≈ 408 µM)	128 (≈ 408 µM)	128 (≈ 408 µM)	128 (≈ 408 µM)	–	–
C[C@@H](O[Si](C)(C)C(C)(C)C)[C@H]1C(=O)N/C1=C\C(=O)N[C@@H](Cc1ccc(O)cc1)C(=O)OC(C)(C)C	> 128	> 128	> 128	> 128	> 128	> 128	> 128	> 128	> 128	> 128	> 128	> 128	–	–
CCOC(=O)/C=C1\NC(=O)[C@@H]1[C@@H](C)OC(=O)c1ccccc1	> 128	> 128	> 128	> 128	> 128	> 128	> 128	> 128	> 128	> 128	> 128	> 128	–	–
CCOC(=O)/C=C1\NC(=O)[C@@H]1[C@@H](C)OC(=O)c1cc(OCc2ccccc2)c(OCc2ccccc2)c(OCc2ccccc2)c1	> 128	> 128	> 128	> 128	> 128	> 128	> 128	> 128	> 128	> 128	> 128	> 128	–	–
COc1cc(C(=O)O[C@H](C)[C@H]2C(=O)N/C2=C\C(=O)O)cc(OC)c1OC	> 128	> 128	> 128	> 128	> 128	> 128	> 128	> 128	128 (≈ 350 µM)	128 (≈ 350 µM)	128 (≈ 350 µM)	128 (≈ 350 µM)	–	–
CC1(C)S[C@@H]2[C@H](NC(=O)[C@H](N)c3ccc(O)cc3)C(=O)N2[C@H]1C(=O)O [AMOXICILLIN]	< 0.06	< 0.06	1 (≈ 2.74 µM)	4 (≈ 10.9 µM)	1 (≈ 2.74 µM)	8 (≈ 21.9 µM)	2 (≈ 5.47 µM)	2 (≈ 5.47 µM)	0.12 (≈ 0.328 µM)	8 (≈ 21.9 µM)	1 (≈ 2.74 µM)	64 (≈ 175 µM)	64 (≈ 175 µM)	128 (≈ 350 µM)
CCOC(=O)/C=C1\NC(=O)[C@@H]1[C@@H](C)OC(=O)c1cc(OCc2ccccc2)c(O)c(OCc2ccccc2)c1	> 128	> 128	> 128	> 128	> 128	> 128	> 128	> 128	> 128	> 128	128 (≈ 241 µM)	128 (≈ 241 µM)	–	–
C[C@@H](O[Si](C)(C)C(C)(C)C)[C@H]1C(=O)N/C1=C/C(=O)OCc1ccccc1	64 (≈ 170 µM)	64 (≈ 170 µM)	128 (≈ 341 µM)	> 128	128 (≈ 341 µM)	> 128	64 (≈ 170 µM)	64 (≈ 170 µM)	32 (≈ 85.2 µM)	32 (≈ 85.2 µM)	128 (≈ 341 µM)	128 (≈ 341 µM)	> 128	–
CCOC(=O)/C=C1\NC(=O)[C@@H]1[C@@H](C)OC(=O)c1cc(O)c(O)c(O)c1	> 128	> 128	16 (≈ 45.5 µM)	64 (≈ 182 µM)	128 (≈ 364 µM)	128 (≈ 364 µM)	> 128	> 128	128 (≈ 364 µM)	> 128	128 (≈ 364 µM)	128 (≈ 364 µM)	128 (≈ 364 µM)	128 (≈ 364 µM)
COc1cc(C(=O)O[C@H](C)[C@H]2C(=O)N/C2=C\C(=O)OCc2ccccc2)cc(OC)c1OC	128 (≈ 281 µM)	> 128	4 (≈ 8.78 µM)	16 (≈ 35.1 µM)	8 (≈ 17.6 µM)	16 (≈ 35.1 µM)	128 (≈ 281 µM)	> 128	> 128	> 128	> 128	> 128	128 (≈ 281 µM)	128 (≈ 281 µM)
C[C@@H](O[Si](C)(C)C(C)(C)C)[C@H]1C(=O)N/C1=C\C(=O)O	128 (≈ 448 µM)	> 128	> 128	> 128	> 128	> 128	128 (≈ 448 µM)	128 (≈ 448 µM)	128 (≈ 448 µM)	128 (≈ 448 µM)	> 128	> 128	–	–
CCOC(=O)C[C@H]1NC(=O)[C@@H]1[C@@H](C)O[Si](C)(C)C(C)(C)C	> 128	> 128	> 128	> 128	> 128	> 128	> 128	> 128	> 128	> 128	128 (≈ 406 µM)	> 128	–	–
CCOC(=O)/C=C1\NC(=O)[C@@H]1[C@@H](C)OC(=O)c1ccc(O)cc1	128 (≈ 401 µM)	> 128	8 (≈ 25.1 µM)	> 128	> 128	> 128	> 128	> 128	128 (≈ 401 µM)	128 (≈ 401 µM)	–	–	–	–
O=C(O)/C=C1\NC(=O)[C@@H]1Cl	16 (≈ 99 µM)	128 (≈ 792 µM)	64 (≈ 396 µM)	64 (≈ 396 µM)	32 (≈ 198 µM)	64 (≈ 396 µM)	128 (≈ 792 µM)	> 128	128 (≈ 792 µM)	128 (≈ 792 µM)	64 (≈ 396 µM)	64 (≈ 396 µM)	128 (≈ 792 µM)	128 (≈ 792 µM)
CO/N=C(\C(=O)N[C@@H]1C(=O)N2C(C(=O)O)=C(CSc3nc(=O)c(O)nn3C)CS[C@H]12)c1csc(N)n1 [CEFTRIAXONE]	< 0.06	< 0.06	8 (≈ 14.4 µM)	32 (≈ 57.7 µM)	2 (≈ 3.61 µM)	2 (≈ 3.61 µM)	> 128	> 128	0.12 (≈ 0.216 µM)	2 (≈ 3.61 µM)	< 0.06	0.12 (≈ 0.216 µM)	> 128	> 128
C[C@@H](O[Si](C)(C)C(C)(C)C)[C@H]1C(=O)N/C1=C\C(=O)Oc1cc(O)cc(O)c1	16 (≈ 40.7 µM)	16 (≈ 40.7 µM)	32 (≈ 81.3 µM)	64 (≈ 163 µM)	32 (≈ 81.3 µM)	32 (≈ 81.3 µM)	64 (≈ 163 µM)	64 (≈ 163 µM)	16 (≈ 40.7 µM)	16 (≈ 40.7 µM)	–	–	32 (≈ 81.3 µM)	64 (≈ 163 µM)
COc1cc(C(=O)O[C@H](C)[C@H]2C(=O)N/C2=C\C(=O)O)cc(OC)c1O	> 128	> 128	> 128	> 128	> 128	> 128	> 128	> 128	128 (≈ 364 µM)	128 (≈ 364 µM)	128 (≈ 364 µM)	128 (≈ 364 µM)	–	–
C[C@@H](O)[C@H]1C(=O)N2C(C(=O)O)=C(SCCNC=N)C[C@H]12 [IMIPENEM ANHYDROUS]	< 0.06	< 0.06	< 0.06	1 (≈ 3.34 µM)	< 0.06	< 0.06	0.5 (≈ 1.67 µM)	> 128	0.12 (≈ 0.401 µM)	1 (≈ 3.34 µM)	< 0.06	0.12 (≈ 0.401 µM)	64 (≈ 214 µM)	128 (≈ 428 µM)
C[C@@H](O[Si](C)(C)C(C)(C)C)[C@H]1C(=O)N/C1=C\C(=O)OCc1cc(O)cc(O)c1	32 (≈ 78.5 µM)	32 (≈ 78.5 µM)	128 (≈ 314 µM)	> 128	64 (≈ 157 µM)	64 (≈ 157 µM)	128 (≈ 314 µM)	128 (≈ 314 µM)	32 (≈ 78.5 µM)	32 (≈ 78.5 µM)	–	–	64 (≈ 157 µM)	128 (≈ 314 µM)
CCOC(=O)/C=C1\NC(=O)[C@@H]1[C@@H](C)OC(=O)c1cc(OC)c(OC)c(OC)c1	128 (≈ 325 µM)	> 128	128 (≈ 325 µM)	> 128	> 128	> 128	> 128	> 128	128 (≈ 325 µM)	128 (≈ 325 µM)	128 (≈ 325 µM)	> 128	–	–
C[C@@H](O)[C@H]1C(=O)N/C1=C\C(=O)O	128 (≈ 748 µM)	128 (≈ 748 µM)	> 128	> 128	> 128	> 128	> 128	> 128	128 (≈ 748 µM)	128 (≈ 748 µM)	> 128	> 128	–	–
C[C@@H](O[Si](C)(C)C(C)(C)C)[C@H]1C(=O)N/C1=C\C(=O)OCc1ccccc1	128 (≈ 341 µM)	> 128	> 128	> 128	> 128	> 128	> 128	> 128	128 (≈ 341 µM)	128 (≈ 341 µM)	128 (≈ 341 µM)	> 128	–	–
C[C@@H](O[Si](C)(C)C(C)(C)C)[C@H]1C(=O)N/C1=C\C(=O)OCc1cc(C(F)(F)F)cc(C(F)(F)F)c1	128 (≈ 250 µM)	> 128	> 128	> 128	> 128	> 128	> 128	> 128	128 (≈ 250 µM)	> 128	> 128	> 128	–	–
